Data set [1] deals with PC-3 cells. In words: Uptake of 8 in PC-3 cells with or without DHT at 4 °C. As to conditions: 0.1 μCi/mL 8, 0.1 μM DHT, 16 h. Type of data set: cell-based, human. In short, it runs like this: (§1)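 Cells with very low or no AR expression. Non-radioactive DHT competitor was added before the radioiodinated test compound to block AR binding. Cells were grown with the test compound at 4 °C for 16 h and cellular retention was compared with DHT-free cells.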

The subject of data set [2] is LNCaP human prostate cancer cells. In words: Uptake and subcellular distribution in LNCaP cells. Type of data set: cell-based. The following applies: proliferating LNCaP monolayer, 24 h exposure.
The subject of data set [3] is intraperitoneal NIH:OVCAR-3 xenografts. In words: Therapy with 8 in OVCAR-3-bearing athymic mice. It counts as in vivo, mouse.
Data set [4] is described as follows: Stability in PBS. Type of data set: physicochemical. The following applies: PBS/CH3CN 10:1, pH 7.1, ambient temperature, up to 24 h.
Data set [5] has as its target T1, human sex hormone binding globulin (SHBG) (Homo sapiens, UniProt P04278).
T1 sequence (P04278 30-402): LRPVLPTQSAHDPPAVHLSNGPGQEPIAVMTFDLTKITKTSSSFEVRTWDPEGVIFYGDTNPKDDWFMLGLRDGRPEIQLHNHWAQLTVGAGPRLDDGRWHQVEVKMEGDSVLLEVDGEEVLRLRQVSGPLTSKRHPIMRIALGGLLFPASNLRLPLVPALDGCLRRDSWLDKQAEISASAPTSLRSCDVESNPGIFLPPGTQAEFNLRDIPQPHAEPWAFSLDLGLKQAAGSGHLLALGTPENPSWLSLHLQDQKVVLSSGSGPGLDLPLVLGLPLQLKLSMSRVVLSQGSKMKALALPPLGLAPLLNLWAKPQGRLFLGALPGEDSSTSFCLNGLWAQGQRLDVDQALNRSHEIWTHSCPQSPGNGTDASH
Kind of data set: Binding to purified human SHBG. The following applies: size-exclusion HPLC / ITLC.

In data set [6] the test system is intraperitoneal NIH:OVCAR-3 xenografts. Kind of data set: Biodistribution and imaging of 8 in athymic mice with ip NIH:OVCAR-3 xenografts. Type of data set: in vivo, mouse.
Data set [7] can be described thus: Binding and stability in human serum.
Data set [8] in a line: Binding and stability in rabbit serum.
In data set [9] the test system is MCF-7 cells. In words: Uptake of 8 in MCF7 cells with or without DHT at 4 °C. Type of data set: cell-based, human. The following applies: 0.1 μCi/mL 8, 0.1 μM DHT, 16 h. In short, it runs like this: as §1
Data set [10] can be described thus: Binding and stability in mouse serum.
Data set [11] deals with intraperitoneal NIH:OVCAR-3 xenografts. Kind of data set: Fractionated therapy and biodistribution of 13 in OVCAR-3-bearing mice. Type of data set: in vivo, mouse.
A short description of data set [12]: Biodistribution of fractionated ip doses of 13 in healthy mice. It counts as in vivo, mouse. The following applies: control (healthy) mice.
For data set [13], the system named is LNCaP human prostate cancer cells. Kind of data set: Cell survival of LNCaP cells. Type of data set: cell-based. As to conditions: 48 h, extracellular concentration 8 μCi/mL. In short, it runs like this: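 LNCaP cells plated at 2000 cells/well, allowed to attach for 24 h, then given fresh charcoal–dextran-stripped medium containing radioactive test compound. Survival read by CellTiter-Fluor viability assay or CellTiter 96 AQueous One Solution proliferation assay.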

The subject of data set [14] is intraperitoneal NIH:OVCAR-3 xenografts. Type of data set: in vivo, mouse.
Setting [15] is: cell pellet, six fractionated ip treatments.
The mark [16] stands for this setting: 13 (0.25 mCi) + SHBG therapy group, or SHBG only.

As for `C[C@]12CCC(=O)C[C@@H]1CC[C@@H]1[C@@H]2CC[C@]2(C)[C@@H](OC(=O)CCC(=O)O[C@H]3C[C@H](n4cc([125I])c(=O)[nH]c4=O)O[C@@H]3CO)CC[C@@H]12` [compound 8, 5-[^125I]Iodo-3′-O-(17β-succinyl-5α-androstan-3-one)-2′-deoxyuridine], the “effect of DHT competitor on cellular retention” value in data set [1] and in [9] was “In neither PC-3 nor MCF-7 cells was the cellular retention of 8 influenced by the presence of competitor” each time. Moreover, in [2], the “Bmax (single cell-binding isotherm)” value is reported as 1.4 × 10^−6 pmol/cell. In addition, the “radioactivity retained in tumors” value in [3] (12 days after the last of six therapeutic doses, decay corrected) is given as ~ 0.5 % ID/g. Moreover, in [3] (setting [15]), the “range of weight” value was in the range of 0.012 to 0.781 g. Also, the “average cell pellet weight (g) (SEM)” value in data set [3] (six fractionated ip treatments) is recorded as 0.380(0.111) g. The “^125I bound to DNA as share of total cell-associated radioactivity” value in [3] (tumors 12 days after the last of six doses) was 86.8% ± 7.4%. For the same molecule, in data set [4], the “stability in PBS” value was “stable in PBS”. In data set [5], the “binding to pure SHBG isolated from human serum” value (from here on “binding to pure SHBG isolated”) is “bind to pure SHBG isolated from human serum”. The “peritoneal lavage radioactivity associated with OVCAR-3 cells” value in [6] (24 h and later after ip administration) is over 95%. Moreover, the uptake in uterus result in [6] (72 h after ip administration) is given as “up to 1 % ID/g”. Further, the “whole body radioactivity associated with the intraperitoneal tumor (ROI)” value in [6] (72 h after ip administration of 45 μCi 8) is recorded as 8.3% ± 2.1%. Also, the “fraction of lavage radioactivity associated with cancer cells” value in data set [6] (72 h after ip injection of 45 μCi 8) was over 97%. Also, the “binding to SHBG in human serum” value in data set [7] was “bind to SHBG in rabbit and human serum”. Moreover, the intact compound remaining in data set [7] (human serum, after 60 min of incubation) is reported as over 91%; in data set [8] (rabbit serum, after 60 min of incubation), over 84%. Moreover, the “binding to SHBG in rabbit serum” value in data set [8] is “bind to SHBG in rabbit and human serum”. The “binding to mouse serum” value in data set [10] is reported as “does not bind to mouse serum”. Further, the “time in which mouse serum degrades 8 to 1” value in data set [10] (mouse serum, no SHBG) is recorded as under 10 min.
In the case of `O=c1[nH]c(=O)n([C@H]2C[C@H](O)[C@@H](COP(=O)(O)O)O2)cc1[125I]` [compound 20, 5-[^125I]Iodo-2′-deoxyuridine-5′-monophosphate], the “binding to pure SHBG isolated” value in data set [5] is listed as “Neither the control reagent 17 nor compound 20, which is the metabolite of 13, binds to SHBG or to any component of analyzed sera”. Moreover, the intact compound remaining entry in data set [10] (mouse serum, after 60 min of incubation) was “does not survive incubation in mouse serum”.
Take `C[C@]12CCC(=O)C[C@@H]1CC[C@@H]1[C@@H]2CC[C@]2(C)[C@@H](OC(=O)CCC(=O)O[C@H]3C[C@H](n4cc([125I])c(=O)[nH]c4=O)O[C@@H]3COP(=O)(O)O)CC[C@@H]12` [compound 13, 5-[^125I]Iodo-3′-O-(17β-succinyl-5α-androstan-3-one)-2′-deoxyuridin-5′-yl Monophosphate]: in data set [4], the “stability in PBS” value is given as “stable in PBS”. Besides, the “binding to pure SHBG isolated” value in [5] was “bind to pure SHBG isolated from human serum”. In addition, the “percent injected dose per gram of tissue, blood” value in data set [11] (OVCAR-3 mice, blood) is 0.003(0.0010) percent injected dose per gram of tissue; in [12] (blood) it was 0.001(0.0001) percent injected dose per gram of tissue. Moreover, the “percent injected dose per gram of tissue, heart” value in [11] (OVCAR-3 mice, heart) is on record as 0.003(0.0004) percent injected dose per gram of tissue; in [12] (heart), 0.002(0.0003) percent injected dose per gram of tissue. In addition, the “percent injected dose per gram of tissue, kidney” value in data set [11] (OVCAR-3 mice, kidney) is on record as 0.013(0.0063) percent injected dose per gram of tissue; in data set [12] (kidney), 0.005(0.0005) percent injected dose per gram of tissue. The “percent injected dose per gram of tissue, large intestine” value in data set [11] (OVCAR-3 mice, large intestine) was 0.008(0.0009) percent injected dose per gram of tissue; in data set [12] (large intestine), 0.005(0.0009) percent injected dose per gram of tissue. Moreover, the “percent injected dose per gram of tissue, liver” value in data set [11] (OVCAR-3 mice, liver) is reported as 0.017(0.0020) percent injected dose per gram of tissue; in [12] (liver), 0.006(0.0005) percent injected dose per gram of tissue. The “percent injected dose per gram of tissue, lung” value in data set [11] (OVCAR-3 mice, lung) is given as 0.008(0.0018) percent injected dose per gram of tissue; in data set [12] (lung), 0.004(0.0007) percent injected dose per gram of tissue. Besides, the “percent injected dose per gram of tissue, small intestine” value in data set [11] (OVCAR-3 mice, small intestine) was 0.011(0.0014) percent injected dose per gram of tissue; in data set [12] (small intestine), 0.006(0.0016) percent injected dose per gram of tissue. Also, the “percent injected dose per gram of tissue, spleen” value in [11] (OVCAR-3 mice, spleen) is on record as 0.043(0.0103) percent injected dose per gram of tissue; in [12] (spleen), 0.025(0.0025) percent injected dose per gram of tissue. Also, the “percent injected dose per gram of tissue, stomach” value in data set [11] (OVCAR-3 mice, stomach) was 0.009(0.0010) percent injected dose per gram of tissue; in data set [12] (stomach), 0.007(0.0002) percent injected dose per gram of tissue. In addition, in data set [11] (OVCAR-3 mice, tumor), the “percent injected dose per gram of tissue, tumor” value is on record as 2.892(0.5317) percent injected dose per gram of tissue. The “percent injected dose per gram of tissue, uterus” value is 0.027(0.0051) percent injected dose per gram of tissue in [11] (OVCAR-3 mice, uterus) and 0.015(0.0011) percent injected dose per gram of tissue in [12] (uterus). Besides, the “median weight” value in data set [11] (setting [15]) was 0.064 g. Further, the “range of weight” value in data set [11] (setting [15]) lay in the range of 0.044 to 0.076 g. In [11] (fractionated ip doses), the “average retention of ^125I in OVCAR-3 cells” value is recorded as 0.0124 ± 0.0024 cpm/cell. Further, the “radioactivity of surviving cancer cells recovered with DNA” value in [11] (fractionated ip doses, TCA precipitation) is given as “Virtually all radioactivity associated with surviving cancer cells was recovered with DNA”. In addition, in data set [11] (six fractionated ip treatments), the “average cell pellet weight (g) (SEM)” value is 0.061(0.006) g. Also, in data set [7], the “binding to SHBG in human serum” value was “bind to SHBG in rabbit and human serum”. The “binding to SHBG in rabbit serum” value in data set [8] is “bind to SHBG in rabbit and human serum”. Besides, the cells dead entry in data set [13] is “Ninety percent”. Further, in [10], the “binding to mouse serum” value is on record as “appears to bind to some unidentified component of mouse serum”. In addition, the “adverse effects from hematologic data” value in data set [14] (0.25 mCi dose) is reported as “no overt adverse effects”. In [14] (necropsy after bolus dose of 13), the “fold lower radioactivity in blood than in cancer cells” value is recorded as over 2.5 ×.
With `CCOC(=O)CCC(=O)O[C@H]1C[C@H](n2cc([125I])c(=O)[nH]c2=O)O[C@@H]1CO` [compound 17, 5-[^125I]Iodo-3′-O-succinyl-2′-deoxyuridine Ethyl Ester], in [5], the “binding to pure SHBG isolated” value is “Neither the control reagent 17 nor compound 20, which is the metabolite of 13, binds to SHBG or to any component of analyzed sera”.

B1: SHBG: Human SHBG (pure, lyophilized), injected ip alone as control or co-injected with 13 (protein, UniProt P04278 30-402, looked up)
Sex hormone-binding globulin: T1 sequence (P04278 30-402)
B1: in [14] (setting [16]), the “hematocrit (Ht)” value stood at 51.4 ± 1.6 and the “hemoglobin (Hb)” value is given as 11.5 ± 1.3. In addition, the “average weight of solid tumors” value in data set [14] (13 + SHBG or SHBG only) was 1.9 ± 0.8 g.

For the origin of these results see PMC3941710 (Journal of medicinal chemistry, 2009).
